What was measured:
[1] = tested on: Hepatitis C virus; assay: Antiviral activity against Hepatitis C virus genotype 1b Con 1 infected in human HuH7 cells at 2.5 nM after 72 hrs by luciferase assay in presence of 60 nM sofobuvir; type: functional, Hepacivirus hominis, Huh-7
How it was run: (§1)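 Stable Con1 GT1b bicistronic luciferase replicon in Huh-7 cells, 8000 cells/well. Test compound and a marketed DAA or clemizole added alone or together at varied concentrations, 0.5% DMSO final. 72 h at 37°C, then luciferase read with Bright-Glo. Inhibition expressed as % of untreated control, with cytotoxicity run in parallel. CI and DRI derived by the Chou–Talalay median-effect method.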

[2] = tested on: Hepatitis C virus; assay: Antiviral activity against Hepatitis C virus genotype 1b harboring A156T NS3/4A mutation transfected in human HuH7 cells after 72 hrs by luciferase assay; type: functional, cell-based, Hepacivirus hominis; conditions: Huh-7, 72 h
How it was run: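 Huh-7 cells were transiently electroporated with genotype 1b replicon RNA carrying the specified mutation and plated at 10000 cells/well. Compounds were added at 0.5% DMSO final for 72 h at 37°C. Read-out was Bright-Glo luciferase. EC50 is the mean of two independent runs within 2-fold of each other. A reference drug EC50 was measured alongside each mutant replicon to validate it.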

[3] = tested on: Hepatitis C virus; assay: Antiviral activity against Hepatitis C virus genotype 1b Con 1 infected in human HuH7 cells at 160 nM after 72 hrs by luciferase assay in presence of 12 nM simeprevir; type: functional, Hepacivirus hominis, Huh-7; how it was run: as §1
[4] = tested on: Hepatitis C virus; assay: Antiviral activity against Hepatitis C virus genotype 1b Con 1 infected in human HuH7 cells at 160 nM after 72 hrs by luciferase assay in presence of 7.5 uM clemizole; type: functional, Hepacivirus hominis, Huh-7; how it was run: as §1
[5] = tested on: Hepatitis C virus; assay: Antiviral activity against Hepatitis C virus genotype 1b Con 1 infected in human HuH7 cells at 10 nM after 72 hrs by luciferase assay in presence of 7.5 uM clemizole; type: functional, Hepacivirus hominis, Huh-7; how it was run: as §1
[6] = tested on: Hepatitis C virus; assay: Antiviral activity against Hepatitis C virus genotype 1b Con 1 infected in human HuH7 cells at 80 nM after 72 hrs by luciferase assay in presence of 20 uM clemizole; type: functional, Hepacivirus hominis, Huh-7
How it was run: (§2)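 Huh-7 cells stably carrying a GT1b Con1 bicistronic luciferase replicon, seeded at 8000 cells/well. The test compound and the partner DAA are dosed orthogonally at various concentrations, final 0.5% DMSO, then incubated 72 h at 37°C. Bright-Glo luciferase read-out gives replicon inhibition as % of untreated control. Cytotoxicity is checked in parallel by CellTiter-Fluor. CI and DRI are derived by the Chou–Talalay median-effect method.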

[7] = tested on: Hepatitis C virus; assay: Antiviral activity against Hepatitis C virus genotype 1b Con 1 infected in human HuH7 cells at 80 nM after 72 hrs by luciferase assay in presence of 180 nM sofobuvir; type: functional, Hepacivirus hominis, Huh-7; how it was run: as §2
[8] = tested on: Hepatitis C virus; assay: Antiviral activity against Hepatitis C virus genotype 1b Con 1 infected in human HuH7 cells at 5 nM after 72 hrs by luciferase assay in presence of 60 nM sofobuvir; type: functional, Hepacivirus hominis, Huh-7; how it was run: as §2
[9] = tested on: Hepatitis C virus; assay: Antiviral activity against Hepatitis C virus genotype 1b Con 1 infected in human HuH7 cells at 40 nM after 72 hrs by luciferase assay in presence of 60 nM sofobuvir; type: functional, Hepacivirus hominis, Huh-7; how it was run: as §2
[10] = tested on: Hepatitis C virus; assay: Antiviral activity against Hepatitis C virus genotype 1b Con 1 infected in human HuH7 cells at 40 nM after 72 hrs by luciferase assay in presence of 0.04 nM daclatasvir; type: functional, Hepacivirus hominis, Huh-7; how it was run: as §2
[11] = tested on: Hepatitis C virus; assay: Antiviral activity against Hepatitis C virus genotype 1b Con 1 infected in human HuH7 cells at 160 nM after 72 hrs by luciferase assay in presence of 0.08 nM daclatasvir; type: functional, Hepacivirus hominis, Huh-7; how it was run: as §1
[12] = tested on: Hepatitis C virus; assay: Antiviral activity against Hepatitis C virus genotype 1b Con 1 infected in human HuH7 cells at 80 nM after 72 hrs by luciferase assay in presence of 60 nM sofobuvir; type: functional, Hepacivirus hominis, Huh-7; how it was run: as §2
[13] = tested on: Hepatitis C virus; assay: Antiviral activity against Hepatitis C virus genotype 1b Con 1 infected in human HuH7 cells at 10 nM after 72 hrs by luciferase assay in presence of 20 uM clemizole; type: functional, Hepacivirus hominis, Huh-7; how it was run: as §1
[14] = tested on: Hepatitis C virus; assay: Antiviral activity against Hepatitis C virus genotype 1b Con 1 infected in human HuH7 cells at 2.5 nM after 72 hrs by luciferase assay in presence of 3 nM simeprevir; type: functional, Hepacivirus hominis, Huh-7; how it was run: as §1
[15] = tested on: Hepatitis C virus; assay: Antiviral activity against Hepatitis C virus genotype 1b Con 1 infected in human HuH7 cells at 80 nM after 72 hrs by luciferase assay in presence of 7.5 uM clemizole; type: functional, Hepacivirus hominis, Huh-7
How it was run: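 Con1 GT1b luciferase replicon Huh-7 cells, seeded at 8000 cells/well. The compound was combined orthogonally with clemizole across a range of concentrations (0.5% DMSO final) and incubated for 72 h at 37°C. Bright-Glo luciferase inhibition was expressed as a percentage of the untreated control. Cytotoxicity was run in parallel.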

[16] = tested on: Hepatitis C virus; assay: Antiviral activity against Hepatitis C virus genotype 1b Con 1 infected in human HuH7 cells at 40 nM after 72 hrs by luciferase assay in presence of 240 nM sofobuvir; type: functional, Hepacivirus hominis, Huh-7; how it was run: as §2
[17] = tested on: Hepatitis C virus; assay: Antiviral activity against Hepatitis C virus genotype 1b Con 1 infected in human HuH7 cells at 20 nM after 72 hrs by luciferase assay in presence of 0.04 nM daclatasvir; type: functional, Hepacivirus hominis, Huh-7; how it was run: as §1
[18] = tested on: Hepatitis C virus; assay: Antiviral activity against Hepatitis C virus genotype 1b Con 1 infected in human HuH7 cells at 20 nM after 72 hrs by luciferase assay in presence of 60 nM sofobuvir; type: functional, Hepacivirus hominis, Huh-7; how it was run: as §2
[19] = tested on: Hepatitis C virus; assay: Antiviral activity against Hepatitis C virus genotype 1b Con 1 infected in human HuH7 cells at 10 nM after 72 hrs by luciferase assay in presence of 240 nM sofobuvir; type: functional, Hepacivirus hominis, Huh-7; how it was run: as §1
[20] = tested on: Hepatitis C virus; assay: Antiviral activity against Hepatitis C virus genotype 1b Con 1 infected in human HuH7 cells at 20 nM after 72 hrs by luciferase assay in presence of 12 nM simeprevir; type: functional, Hepacivirus hominis, Huh-7; how it was run: as §1
[21] = tested on: Hepatitis C virus; assay: Antiviral activity against Hepatitis C virus genotype 1b Con 1 infected in human HuH7 cells at 80 nM after 72 hrs by luciferase assay in presence of 0.16 nM daclatasvir; type: functional, Hepacivirus hominis, Huh-7; how it was run: as §2
[22] = tested on: Hepatitis C virus; assay: Antiviral activity against Hepatitis C virus genotype 1b Con 1 infected in human HuH7 cells at 20 nM after 72 hrs by luciferase assay in presence of 3 nM simeprevir; type: functional, Hepacivirus hominis, Huh-7; how it was run: as §2
[23] = tested on: Hepatitis C virus; assay: Antiviral activity against Hepatitis C virus genotype 1b Con 1 infected in human HuH7 cells at 160 nM after 72 hrs by luciferase assay in presence of 0.16 nM daclatasvir; type: functional, Hepacivirus hominis, Huh-7; how it was run: as §1
[24] = tested on: Hepatitis C virus; assay: Antiviral activity against Hepatitis C virus genotype 1b Con 1 infected in human HuH7 cells at 40 nM after 72 hrs by luciferase assay in presence of 0.16 nM daclatasvir; type: functional, Hepacivirus hominis, Huh-7; how it was run: as §2
[25] = tested on: Hepatitis C virus; assay: Antiviral activity against Hepatitis C virus genotype 1b Con 1 infected in human HuH7 cells at 40 nM after 72 hrs by luciferase assay in presence of 12 nM simeprevir; type: functional, Hepacivirus hominis, Huh-7; how it was run: as §2
[26] = tested on: Hepatitis C virus; assay: Antiviral activity against Hepatitis C virus genotype 1b Con 1 infected in human HuH7 cells at 10 nM after 72 hrs by luciferase assay in presence of 5 uM clemizole; type: functional, Hepacivirus hominis, Huh-7; how it was run: as §1
[27] = tested on: Hepatitis C virus; assay: Antiviral activity against Hepatitis C virus genotype 1b Con 1 infected in human HuH7 cells at 20 nM after 72 hrs by luciferase assay in presence of 10 uM clemizole; type: functional, Hepacivirus hominis, Huh-7; how it was run: as §1
[28] = tested on: Hepatitis C virus; assay: Antiviral activity against Hepatitis C virus genotype 1b Con 1 infected in human HuH7 cells at 20 nM after 72 hrs by luciferase assay in presence of 15 uM clemizole; type: functional, Hepacivirus hominis, Huh-7; how it was run: as §2

O=C(c1nc2scc(C3CC3)n2c1Cl)N1CCN(C2CCCC2)C(=O)C1
CI [1]: 1.04 | EC50 [2]: 4 nM | CI [3]: 0.47 | CI [4]: 1.17 | CI [5]: 0.54 | CI [6]: 1.41 | CI [7]: 0.43 | CI [8]: 0.85 | CI [9]: 0.67 | CI [10]: 0.54 | CI [11]: 0.42 | CI [12]: 0.64 | CI [13]: 1.16 | CI [14]: 1.26 | CI [15]: 0.85 | CI [16]: 0.41 | CI [17]: 0.69 | CI [18]: 0.78 | CI [19]: 0.58 | CI [20]: 0.64 | CI [21]: 0.73 | CI [22]: 0.94 | CI [23]: 0.65 | CI [24]: 0.64 | CI [25]: 0.62 | CI [26]: 0.82 | CI [27]: 0.61 | CI [28]: 0.79
